Source: ChEMBL document CHEMBL3272197, “Synthesis and in vitro evaluation of 8-hydroxyquinoline analogs as inhibitors of dental plaque” (J Med Chem, 1976)

How the values were obtained:
[1] = 1-Octanol-water partition coefficient, log P of the compound after 90 mins; type: physicochemical
Summary of the method: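 Partitioning between 1-octanol and water. Phase volume ratio and sample amount set so that the aqueous-layer absorbance fell mostly between 0.2 and 0.9 in a 1-cm cell. The aqueous concentration was read spectrophotometrically and the octanol concentration was taken by difference. P = C_octanol/C_H2O. At least triplicate determinations used different sample amounts, and the mean log P is reported.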

Streptococcus mutans [2] = experiment: Antibacterial activity against Streptococcus mutans 6715 assessed as inhibition of plaque formation in human teeth at 10^-2 M after 48 hrs; type: functional; conditions: Streptococcus mutans, 6715, 48 h
Summary of the method: (§1)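 Sterilized extracted human teeth were immersed in Me2SO solutions of compound for two 1-min periods, each followed by 1-min air exposure. Teeth were then washed in distilled water for 5 min and incubated anaerobically at 37° in sucrose-containing trypticase broth with S. mutans.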

Streptococcus mutans [3] = experiment: Antibacterial activity against Streptococcus mutans 6715 assessed as inhibition of plaque formation in human teeth at 10^-1 M after 24 hrs; type: functional; conditions: Streptococcus mutans, 6715, 24 h; summary of the method: as §1
Streptococcus mutans [4] = experiment: Antibacterial activity against Streptococcus mutans 6715 assessed as inhibition of plaque formation in human teeth at 10^-1 M after 48 hrs; type: functional; conditions: Streptococcus mutans, 6715, 48 h; summary of the method: as §1
Streptococcus mutans [5] = experiment: Antibacterial activity against Streptococcus mutans 6715 assessed as inhibition of plaque formation in human teeth at 10^-2 M after 24 hrs; type: functional; conditions: Streptococcus mutans, 6715, 24 h; summary of the method: as §1
Streptococcus mutans [6] = experiment: Antibacterial activity against Streptococcus mutans 6715 assessed as growth inhibition at 10^-4 M after 48 hrs; type: functional; conditions: Streptococcus mutans, 6715, 48 h; read-out: GI
Summary of the method: (§2)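 Test compounds as HCl salts were added in aqueous solution to sterile trypticase broth with 50% sucrose stock, then inoculated with a 24-hr culture of S. mutans 6715. Cultures were incubated anaerobically (Gaspak) at 37°. Bacterial growth was scored at 24 and 48 hr, with a solvent control run concurrently.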

Streptococcus mutans [7] = experiment: Antibacterial activity against Streptococcus mutans 6715 assessed as growth inhibition at 10^-5 M after 48 hrs; type: functional; conditions: Streptococcus mutans, 6715, 48 h; read-out: GI; summary of the method: as §2
Streptococcus mutans [8] = experiment: Antibacterial activity against Streptococcus mutans 6715 assessed as growth inhibition at 10^-6 M after 48 hrs; type: functional; conditions: Streptococcus mutans, 6715, 48 h; read-out: GI; summary of the method: as §2
Streptococcus mutans [9] = experiment: Antibacterial activity against Streptococcus mutans 6715 assessed as growth inhibition at 10^-4 M after 24 hrs; type: functional; conditions: Streptococcus mutans, 6715, 24 h; read-out: GI; summary of the method: as §2
Streptococcus mutans [10] = experiment: Antibacterial activity against Streptococcus mutans 6715 assessed as growth inhibition at 10^-6 M after 24 hrs; type: functional; conditions: Streptococcus mutans, 6715, 24 h; read-out: GI; summary of the method: as §2
Streptococcus mutans [11] = experiment: Antibacterial activity against Streptococcus mutans 6715 assessed as growth inhibition at 10^-5 M after 24 hrs; type: functional; conditions: Streptococcus mutans, 6715, 24 h; read-out: GI; summary of the method: as §2

logP at 1.5 h [1] | Compound | inhibition at 10000 µM (Streptococcus mutans [2]) | inhibition at 100000 µM (Streptococcus mutans [3]) | inhibition at 100000 µM (Streptococcus mutans [4]) | inhibition at 10000 µM (Streptococcus mutans [5]) | inhibition of growth at 100 µM (Streptococcus mutans [6]) | inhibition of growth at 10 µM (Streptococcus mutans [7]) | inhibition of growth at 1 µM (Streptococcus mutans [8]) | inhibition of growth at 100 µM (Streptococcus mutans [9]) | inhibition of growth at 1 µM (Streptococcus mutans [10]) | inhibition of growth at 10 µM (Streptococcus mutans [11])
2.3 | Oc1ccc(F)c2cccnc12 [listing 1 of 2 here] | 60% | 80% | 80% | 80% | – | – | – | – | – | –
1 | OCc1ccc(O)c2ncccc12 [listing 1 of 2 here] | – | 0% | 0% | – | – | – | – | – | – | –
1.63 | O=Cc1ccc(O)c2ncccc12 [listing 1 of 2 here] | 40% | 100% | 80% | 40% | – | – | – | – | – | –
1.78 | COCc1ccc(O)c2ncccc12 [listing 1 of 2 here] | 20% | 80% | 60% | 20% | – | – | – | – | – | –
3.27 | Oc1ccc(I)c2cccnc12 [listing 1 of 2 here] | 20% | 100% | 100% | 80% | – | – | – | – | – | –
1.8 | CC(=O)c1ccc(O)c2ncccc12 [listing 1 of 2 here] | 60% | 100% | 100% | 60% | – | – | – | – | – | –
1.81 | N#CCc1ccc(O)c2ncccc12 [listing 1 of 2 here] | 0% | 80% | 80% | 0% | – | – | – | – | – | –
1.59 | COC(=O)Cc1ccc(O)c2ncccc12 [listing 1 of 2 here] | 0% | 100% | 100% | 20% | – | – | – | – | – | –
2.26 | CCOC(=O)Cc1ccc(O)c2ncccc12 [listing 1 of 2 here] | 0% | 100% | 80% | 20% | – | – | – | – | – | –
– | Oc1cccc2cccnc12 | – | – | – | – | 100% | 100% | 0% | 100% | 0% | 100%
– | CC(=O)c1ccc(O)c2ncccc12 [listing 2 of 2 here] | – | – | – | – | 100% | 0% | 0% | 100% | 0% | 100%
– | OCc1ccc(O)c2ncccc12 [listing 2 of 2 here] | – | – | – | – | 0% | – | – | 0% | – | –
– | N#CCc1ccc(O)c2ncccc12 [listing 2 of 2 here] | – | – | – | – | 20% | – | – | 80% | – | 0%
– | COC(=O)Cc1ccc(O)c2ncccc12 [listing 2 of 2 here] | – | – | – | – | 100% | 0% | 0% | 100% | 0% | 60%
– | CCOC(=O)Cc1ccc(O)c2ncccc12 [listing 2 of 2 here] | – | – | – | – | 100% | 0% | 0% | 100% | 0% | 100%
– | Oc1ccc(I)c2cccnc12 [listing 2 of 2 here] | – | – | – | – | 100% | 60% | 0% | 100% | 0% | 100%
– | O=Cc1ccc(O)c2ncccc12 [listing 2 of 2 here] | – | – | – | – | 100% | – | – | 100% | – | 0%
– | O=C(O)Cc1ccc(O)c2ncccc12 [listing 1 of 2 here] | – | 0% | 0% | – | – | – | – | – | – | –
1.42 | Oc1ccc(O)c2ncccc12 [listing 1 of 2 here] | 0% | 60% | 0% | 0% | – | – | – | – | – | –
– | Oc1ccc(F)c2cccnc12 [listing 2 of 2 here] | – | – | – | – | 100% | 0% | 0% | 100% | 0% | 80%
– | O=C(O)Cc1ccc(O)c2ncccc12 [listing 2 of 2 here] | – | – | – | – | 0% | – | – | 0% | – | –
– | COCc1ccc(O)c2ncccc12 [listing 2 of 2 here] | – | – | – | – | 80% | – | – | 100% | – | 0%
– | Oc1ccc(O)c2ncccc12 [listing 2 of 2 here] | – | – | – | – | 0% | – | – | 0% | – | –

Compound | logP at 1.5 h [1] | inhibition at 10000 µM (Streptococcus mutans [2]) | inhibition at 100000 µM (Streptococcus mutans [3]) | inhibition at 100000 µM (Streptococcus mutans [4]) | inhibition at 10000 µM (Streptococcus mutans [5]) | inhibition of growth at 100 µM (Streptococcus mutans [6]) | inhibition of growth at 10 µM (Streptococcus mutans [7]) | inhibition of growth at 1 µM (Streptococcus mutans [8]) | inhibition of growth at 100 µM (Streptococcus mutans [9]) | inhibition of growth at 1 µM (Streptococcus mutans [10]) | inhibition of growth at 10 µM (Streptococcus mutans [11])
Oc1cccc2cccnc12 [OXYQUINOLINE] | 1.94 | 0% | 100% | 100% | 0% | – | – | – | – | – | –
